Measured values published in ChEMBL document CHEMBL3864185, “Identification of N-(2-Phenoxyethyl)imidazo[1,2-a]pyridine-3-carboxamides as New Antituberculosis Agents” (ACS Med Chem Lett, 2016).
Converted amounts (≈) assume the structure as drawn.

Tests used:
[1] = test system: Mycobacterium tuberculosis; test: Antimycobacterial activity against drug-sensitive Mycobacterium tuberculosis H37Rv ATCC 27294 after 7 days by microplate alamar blue assay; type: functional; details: H37Rv ATCC 27294, 168 h
Method in brief: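 Microplate Alamar Blue Assay against M. tuberculosis H37Rv ATCC 27294, read by fluorescence. MIC was the lowest concentration that reduced fluorescence by >90% relative to the mean of replicate bacterium-only controls.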

Klebsiella pneumoniae = test: Antibacterial activity against Klebsiella pneumoniae 12-1 after 18 to 24 hrs by NCCLS M100-S11 based assay; type: functional
[2] = Cmax in rat at 25 mg/kg, po administered as single dose; type: ADME, organism-based; design: dose 25 mg/kg, route oral; details: in vivo
Method in brief: (§1)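 Rats given one oral dose of 25 mg/kg; n = 6 animals, values as mean ± SD. Plasma profile gave Cmax, Tmax, AUC from zero to infinity, elimination half-life, mean residence time, apparent clearance (CL/F) and apparent volume of distribution (Vd/F).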

[3] = Half life in rat at 25 mg/kg, po administered as single dose; type: ADME, organism-based; details: in vivo; method in brief: as §1
[4] = Mean residence time in rat at 25 mg/kg, po administered as single dose; type: ADME, organism-based; details: in vivo; method in brief: as §1
[5] = Tmax in rat at 25 mg/kg, po administered as single dose; type: ADME, organism-based; details: in vivo; method in brief: as §1
Escherichia coli = test: Antibacterial activity against Escherichia coli ATCC 25922 after 18 to 24 hrs by NCCLS M100-S11 based assay; type: functional
Staphylococcus aureus [6] = test: Antibacterial activity against methicillin-sensitive Staphylococcus aureus 12-1 after 18 to 24 hrs by NCCLS M100-S11 based assay; type: functional
Streptococcus pneumoniae = test: Antibacterial activity against Streptococcus pneumoniae ATCC 49619 after 18 to 24 hrs by NCCLS M100-S11 based assay; type: functional
Rattus norvegicus [7] = test: Acute toxicity in rat assessed as mortality at 500 mg/kg, po administered as single dose measured up to 7 days post dose; type: organism-based; details: in vivo, 168 h
Method in brief: (§2)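 Single dose given intravenously to mice (50 and 100 mg/kg) or orally to rats (500 and 1000 mg/kg).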

[8] = Apparent clearance in rat at 25 mg/kg, po administered as single dose; type: ADME, organism-based; details: in vivo; method in brief: as §1
Staphylococcus aureus [9] = test: Antibacterial activity against Staphylococcus aureus ATCC 25923 after 18 to 24 hrs by NCCLS M100-S11 based assay; type: functional
[10] = AUC (0 to infinity) in rat at 25 mg/kg, po administered as single dose; type: ADME, organism-based; design: dose 25 mg/kg, route oral, time infinity; details: in vivo; method in brief: as §1
Staphylococcus aureus [11] = test: Antibacterial activity against methicillin-resistant Staphylococcus aureus 12-2 after 18 to 24 hrs by NCCLS M100-S11 based assay; type: functional
Method in brief: (§3)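 Broth MIC set up per NCCLS M100-S11. Plates were incubated at 35 °C for 18–24 h. MIC was the lowest concentration that inhibited visible bacterial growth, i.e. complete growth inhibition.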

[12] = test system: Staphylococcus epidermidis; test: Antibacterial activity against methicillin-resistant Staphylococcus epidermidis 12-6 after 18 to 24 hrs by NCCLS M100-S11 based assay; type: functional; method in brief: as §3
Mus musculus = test: Acute toxicity in mouse assessed as mortality at 50 to 100 mg/kg, iv administered as single dose measured up to 7 days post dose; type: organism-based; details: in vivo, 168 h; method in brief: as §2
[13] = Apparent volume of distribution in rat at 25 mg/kg, po administered as single dose; type: ADME, organism-based; details: in vivo; method in brief: as §1
[14] = test system: Staphylococcus epidermidis; test: Antibacterial activity against methicillin-sensitive Staphylococcus epidermidis 12-1 after 18 to 24 hrs by NCCLS M100-S11 based assay; type: functional
Pseudomonas aeruginosa = test: Antibacterial activity against Pseudomonas aeruginosa 12-12 after 18 to 24 hrs by NCCLS M100-S11 based assay; type: functional
Rattus norvegicus [15] = test: Acute toxicity in rat assessed as mortality at 1000 mg/kg, po administered as single dose measured up to 7 days post dose; type: organism-based; details: in vivo, 168 h; method in brief: as §2

Cc1ccn2c(C(=O)NCCOc3ccccc3C)c(C)nc2c1
MIC90 [1]: 0.231 µg/mL (≈ 0.714 µM)

NNC(=O)c1ccncc1 [ISONIAZID]
MIC90 [1]: 0.049 µg/mL (≈ 0.357 µM)

COc1cccc(OCCNC(=O)c2c(C)nc3cc(C)ccn23)c1
MIC90 [1]: 0.254 µg/mL (≈ 0.748 µM)

COc1ccccc1OCCNC(=O)c1c(C)nc2ccc(C)cn12
MIC90 [1]: 0.401 µg/mL (≈ 1.18 µM)

Cc1ccn2c(C(=O)NCCOc3ccc(Br)cc3)c(C)nc2c1
MIC90 [1]: 0.463 µg/mL (≈ 1.19 µM)

Cc1ccc2nc(C)c(C(=O)NCCNc3ccc(Br)cc3)n2c1
MIC90 [1]: 0.25 µg/mL (≈ 0.646 µM)

Cc1ccn2c(C(=O)NCCOc3ccc(F)cc3)c(C)nc2c1
MIC90 [1]: 2 µg/mL (≈ 6.11 µM)

Cc1ccc2nc(C)c(C(=O)NCCOc3ccc([N+](=O)[O-])cc3)n2c1
MIC90 [1]: 0.245 µg/mL (≈ 0.691 µM)

Cc1ccn2c(C(=O)NCCOc3ccc(Cl)cc3)c(C)nc2c1
MIC90 [1]: 2 µg/mL (≈ 5.82 µM)

COc1ccc(OCCNC(=O)c2c(C)nc3cc(C)ccn23)cc1
MIC90 [1]: 2 µg/mL (≈ 5.89 µM)

Cc1ccc(OCCNC(=O)c2c(C)nc3ccc(C)cn23)cc1
MIC90 [1]: 0.204 µg/mL (≈ 0.631 µM)

Cc1ccc2nc(C)c(C(=O)NCCOc3ccccc3)n2c1
MIC (Klebsiella pneumoniae): > 32 µg/mL | Cmax [2]: 655 ng/mL | half-life [3]: 25.8 min | MRT [4]: 36.6 min | Tmax [5]: 19.8 min | MIC (Escherichia coli): > 32 µg/mL | MIC (Staphylococcus aureus [6]): > 32 µg/mL | MIC (Streptococcus pneumoniae): > 32 µg/mL | Activity (Rattus norvegicus [7]): Non-Toxic | CL/F [8]: 919 mL/min/kg | MIC (Staphylococcus aureus [9]): > 32 µg/mL | AUC(0-inf) [10]: 453 ng·h/mL | MIC (Staphylococcus aureus [11]): > 32 µg/mL | MIC [12]: > 32 µg/mL | Activity (Mus musculus): Non-Toxic | Vd/F [13]: 33.8 L/kg | MIC [14]: > 32 µg/mL | MIC (Pseudomonas aeruginosa): > 32 µg/mL | MIC90 [1]: 0.054 µg/mL (≈ 0.175 µM)

Cc1ccc2nc(C)c(C(=O)NCCOc3ccccc3[N+](=O)[O-])n2c1
MIC90 [1]: 0.303 µg/mL (≈ 0.855 µM)

Cc1ccc2nc(C)c(C(=O)NCCOc3ccccc3C)n2c1
MIC (Klebsiella pneumoniae): > 32 µg/mL | MIC (Escherichia coli): > 32 µg/mL | MIC (Staphylococcus aureus [6]): > 32 µg/mL | MIC (Streptococcus pneumoniae): > 32 µg/mL | MIC (Staphylococcus aureus [9]): > 32 µg/mL | MIC (Staphylococcus aureus [11]): > 32 µg/mL | MIC [12]: > 32 µg/mL | MIC [14]: > 32 µg/mL | MIC (Pseudomonas aeruginosa): > 32 µg/mL | MIC90 [1]: 0.038 µg/mL (≈ 0.118 µM)

CO[C@H]1/C=C/O[C@@]2(C)Oc3c(C)c(O)c4c(O)c(c(/C=N/N5CCN(C)CC5)c(O)c4c3C2=O)NC(=O)/C(C)=C\C=C\[C@H](C)[C@H](O)[C@@H](C)[C@@H](O)[C@@H](C)[C@H](OC(C)=O)[C@@H]1C [RIFAMPIN]
MIC90 [1]: 0.05 µg/mL (≈ 0.0608 µM)

Cc1ccc(OCCNC(=O)c2c(C)nc3cc(C)ccn23)cc1
MIC90 [1]: 0.673 µg/mL (≈ 2.08 µM)

COc1ccccc1OCCNC(=O)c1c(C)nc2cc(C)ccn12
MIC90 [1]: 2 µg/mL (≈ 5.89 µM)

Cc1ccc2nc(C)c(C(=O)NCCOc3ccc(Br)cc3)n2c1
MIC (Klebsiella pneumoniae): > 32 µg/mL | Cmax [2]: 225 ng/mL | half-life [3]: 90 min | MRT [4]: 96 min | Tmax [5]: 30 min | MIC (Escherichia coli): > 32 µg/mL | MIC (Staphylococcus aureus [6]): > 32 µg/mL | MIC (Streptococcus pneumoniae): > 32 µg/mL | Activity (Rattus norvegicus [7]): Non-Toxic | CL/F [8]: 1440 mL/min/kg | MIC (Staphylococcus aureus [9]): > 32 µg/mL | AUC(0-inf) [10]: 288 ng·h/mL | MIC (Staphylococcus aureus [11]): > 32 µg/mL | MIC [12]: > 32 µg/mL | Activity (Mus musculus): Non-Toxic | Vd/F [13]: 186 L/kg | MIC [14]: > 32 µg/mL | MIC (Pseudomonas aeruginosa): > 32 µg/mL | MIC90 [1]: 0.027 µg/mL (≈ 0.0695 µM) | Activity (Rattus norvegicus [15]): Non-Toxic

COc1cccc(OCCNC(=O)c2c(C)nc3ccc(C)cn23)c1
MIC (Klebsiella pneumoniae): > 32 µg/mL | Cmax [2]: 351 ng/mL | half-life [3]: 67.2 min | MRT [4]: 42.6 min | Tmax [5]: 10.2 min | MIC (Escherichia coli): > 32 µg/mL | MIC (Staphylococcus aureus [6]): > 32 µg/mL | MIC (Streptococcus pneumoniae): > 32 µg/mL | Activity (Rattus norvegicus [7]): Non-Toxic | CL/F [8]: 1940 mL/min/kg | MIC (Staphylococcus aureus [9]): > 32 µg/mL | AUC(0-inf) [10]: 214 ng·h/mL | MIC (Staphylococcus aureus [11]): > 32 µg/mL | MIC [12]: > 32 µg/mL | Activity (Mus musculus): Non-Toxic | Vd/F [13]: 188 L/kg | MIC [14]: > 32 µg/mL | MIC (Pseudomonas aeruginosa): > 32 µg/mL | MIC90 [1]: 0.03 µg/mL (≈ 0.0884 µM)

Cc1ccn2c(C(=O)NCCOc3ccc([N+](=O)[O-])cc3)c(C)nc2c1
MIC90 [1]: 4 µg/mL (≈ 11.3 µM)

Cc1cccc(OCCNC(=O)c2c(C)nc3ccc(C)cn23)c1
MIC (Klebsiella pneumoniae): > 32 µg/mL | MIC (Escherichia coli): > 32 µg/mL | MIC (Staphylococcus aureus [6]): > 32 µg/mL | MIC (Streptococcus pneumoniae): > 32 µg/mL | MIC (Staphylococcus aureus [9]): > 32 µg/mL | MIC (Staphylococcus aureus [11]): > 32 µg/mL | MIC [12]: > 32 µg/mL | MIC [14]: > 32 µg/mL | MIC (Pseudomonas aeruginosa): > 32 µg/mL | MIC90 [1]: 0.029 µg/mL (≈ 0.0897 µM)

Cc1ccn2c(C(=O)NCCOc3ccc(-c4ccccc4)cc3)c(C)nc2c1
MIC90 [1]: 0.518 µg/mL (≈ 1.34 µM)

Cc1ccc2nc(C)c(C(=O)NCCOc3ccc(F)cc3)n2c1
MIC90 [1]: 0.146 µg/mL (≈ 0.446 µM)

Cc1ccn2c(C(=O)NCCOc3ccccc3)c(C)nc2c1
MIC90 [1]: 0.935 µg/mL (≈ 3.02 µM)

Cc1ccn2c(C(=O)NCCOc3ccccc3[N+](=O)[O-])c(C)nc2c1
MIC90 [1]: 0.5 µg/mL (≈ 1.41 µM)

COc1ccc(OCCNC(=O)c2c(C)nc3ccc(C)cn23)cc1
MIC (Klebsiella pneumoniae): > 32 µg/mL | MIC (Escherichia coli): > 32 µg/mL | MIC (Staphylococcus aureus [6]): > 32 µg/mL | MIC (Streptococcus pneumoniae): > 32 µg/mL | MIC (Staphylococcus aureus [9]): > 32 µg/mL | MIC (Staphylococcus aureus [11]): > 32 µg/mL | MIC [12]: > 32 µg/mL | MIC [14]: > 32 µg/mL | MIC (Pseudomonas aeruginosa): > 32 µg/mL | MIC90 [1]: 0.031 µg/mL (≈ 0.0913 µM)

Cc1ccc2nc(C)c(C(=O)NCCOc3ccc(Cl)cc3)n2c1
MIC (Klebsiella pneumoniae): > 32 µg/mL | MIC (Escherichia coli): > 32 µg/mL | MIC (Staphylococcus aureus [6]): > 32 µg/mL | MIC (Streptococcus pneumoniae): > 32 µg/mL | MIC (Staphylococcus aureus [9]): > 32 µg/mL | MIC (Staphylococcus aureus [11]): > 32 µg/mL | MIC [12]: > 32 µg/mL | MIC [14]: > 32 µg/mL | MIC (Pseudomonas aeruginosa): > 32 µg/mL | MIC90 [1]: 0.03 µg/mL (≈ 0.0873 µM)

Cc1ccn2c(C(=O)NCCOc3cccc([N+](=O)[O-])c3)c(C)nc2c1
MIC90 [1]: 0.5 µg/mL (≈ 1.41 µM)

Cc1ccc2nc(C)c(C(=O)NCCOc3ccc(-c4ccccc4)cc3)n2c1
MIC90 [1]: 0.39 µg/mL (≈ 1.01 µM)

Cc1cccc(OCCNC(=O)c2c(C)nc3cc(C)ccn23)c1
MIC90 [1]: 0.329 µg/mL (≈ 1.02 µM)
